Compound activity: PubChem, Johns Hopkins Ion Channel Center
TRPC4 act – activators of mouse TRPC4 channel, primary screen, Fluo4 calcium, HEK293 TRPC4beta/mu-opioid cells. hit rate 0.49% among 310,000. Fluo4 calcium fluorescence; stronger effect = higher value. B-score at 10 µM;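 active = B-score above 5 SD of library B-scores, and initial fluorescence ratio not above library mean plus 5 SD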;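 also: positive B-score marks a calcium rise read as TRPC4 activation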
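system = HEK293 cells stably co-expressing mouse TRPC4beta and mu-opioid receptor | schedule = Fluo4 dye loading 45 min at room temperature, 110 s recording | measure = B-scored integrated calcium fluorescence ratio | signal = Fluo4 calcium-sensitive dye fluorescence, kinetic, 1 Hz baseline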
TRPC4 inh – inhibitors of mouse TRPC4 channel, primary screen, Fluo4 calcium, HEK293 TRPC4beta/mu-opioid cells; Short transient receptor potential channel 4 (Mus musculus), Q9QUQ5; DAMGO-evoked Fluo4 calcium flux; stronger effect = lower value; B-score at 10 µM; hit rate 0.39% among 300,000;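 active = B-score over 3 SD under the library average, no early fluorescence shift, positive overall ratio signal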
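material = TRPC4beta/mu-opioid receptor HEK293 cell line | probe or stimulus = sequential submaximal and maximal DAMGO stimulation | compound dosing = one concentration per compound | measured by = Fluo4 Ca2+ flux fluorescence | evaluation = integrated fluorescence ratio relative to baseline, converted to per-well B score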
TRPC6 inhibitor – mouse TRPC6 channel inhibitors, primary screen, cell-based, HEK293, membrane potential dye | Short transient receptor potential channel 6 (Mus musculus), Q61143 | ACh-evoked depolarization; stronger effect = lower value | B-score at 10 µM | hit rate 1.1% among 310,000;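 active = B-score under library mean minus 3 SD, initial fluorescence not abnormally high, positive integrated signal ratio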;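 also: B-score derived from integrated fluorescence ratio over the kinetic read; more negative B-score means stronger inhibition of depolarization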
Target sequence (Q61143 whole entry, looked up): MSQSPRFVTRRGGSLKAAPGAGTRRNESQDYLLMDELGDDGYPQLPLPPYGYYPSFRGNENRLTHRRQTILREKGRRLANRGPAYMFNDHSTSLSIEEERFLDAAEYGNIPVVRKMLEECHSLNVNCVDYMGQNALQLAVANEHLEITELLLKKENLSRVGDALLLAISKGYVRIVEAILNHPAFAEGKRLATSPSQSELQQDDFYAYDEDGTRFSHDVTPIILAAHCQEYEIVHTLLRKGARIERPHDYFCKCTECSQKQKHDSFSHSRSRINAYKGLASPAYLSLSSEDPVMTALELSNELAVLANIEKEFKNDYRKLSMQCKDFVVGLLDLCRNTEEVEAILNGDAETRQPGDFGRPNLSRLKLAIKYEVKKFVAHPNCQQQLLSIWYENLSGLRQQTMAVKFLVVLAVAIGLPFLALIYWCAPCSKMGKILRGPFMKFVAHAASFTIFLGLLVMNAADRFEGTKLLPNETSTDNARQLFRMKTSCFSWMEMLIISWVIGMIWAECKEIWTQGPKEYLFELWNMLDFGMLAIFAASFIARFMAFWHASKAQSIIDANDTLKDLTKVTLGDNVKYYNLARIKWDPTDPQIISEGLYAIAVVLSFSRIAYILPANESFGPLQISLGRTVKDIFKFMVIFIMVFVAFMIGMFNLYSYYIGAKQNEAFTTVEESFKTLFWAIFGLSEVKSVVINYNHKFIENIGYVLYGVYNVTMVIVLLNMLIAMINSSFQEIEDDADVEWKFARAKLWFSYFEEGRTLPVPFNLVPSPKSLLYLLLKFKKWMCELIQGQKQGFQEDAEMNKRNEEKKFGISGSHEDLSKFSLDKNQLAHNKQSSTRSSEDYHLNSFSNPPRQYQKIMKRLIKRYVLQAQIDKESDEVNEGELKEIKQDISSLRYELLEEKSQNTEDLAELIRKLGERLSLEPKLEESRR
TRPC4 PAM – positive allosteric modulators of TRPC4, primary screen, cell-based, mouse TRPC4beta, HEK293 mu-opioid, Fluo-4 calcium | DAMGO EC20, Fluo-4 Ca2+ flux; stronger effect = higher value | Short transient receptor potential channel 4 (Mus musculus), Q9QUQ5 | B-score at 10 µM | hit rate 0.42% among 310,000;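 active = B-score of calcium response area above 5 SD of library B-scores, with initial fluorescence ratio within 5 SD of library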
TRPC6 activator – mouse TRPC6 channel activators, primary screen, cell-based, HEK293, membrane potential dye. hit rate 0.13% among 310,000. Short transient receptor potential channel 6 (Mus musculus), Q61143. B-score at 10 µM. HEK293-TRPC6 membrane potential dye fluorescence; stronger effect = higher value;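 active = B-score of the integrated fluorescence ratio above library mean plus 3 SD, and starting fluorescence ratio within library mean plus 5 SD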;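 also: higher score means more depolarization so channel activation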
TRPC4 spec 2 – mouse TRPC4 off-target activity of TRPC6 inhibitors, second screen; HEK293 TRPC4/MOR, membrane potential dye fluorescence; channel activated by saturating DAMGO dose; inhibition, % at 10 µM; hit rate 42% among 920; shares compounds with TRPC6 inhibitor;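 active = compounds whose fluorescence signal differed from control wells by over 3 SD, either direction, in both duplicate plates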
TRPC4 spec – mouse TRPC4 modulation by TRPC6 hits, confirmation, selectivity assay for TRPC6 inhibitor project, cell-based, HEK293 TRPC4/mu-opioid, membrane potential dye | activity change, negative = inhibition, % at 10 µM | shares compounds with TRPC6 inhibitor | membrane potential fluorescence | hit rate 61% among 920;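 active = rise or fall in signal beyond 3 SD of buffer-only wells in both replicate plates, either sign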;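 also: integrated kinetic ratio of fluorescence range over baseline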
HEK293 MPD ctr 2-1 – nonspecific membrane potential effects, parental HEK293, confirmation, counter-screen for TRPC6 inhibitor project, cell-based, second counter screen. shares compounds with TRPC6 inhibitor. parental HEK293 membrane potential dye fluorescence; maximal acetylcholine challenge after compound addition. signal change vs control, % at 10 µM. hit rate 31% among 920;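 active = membrane potential signal moving either way by over 3 SD of the maximum-effect control, in both duplicate plates, meaning non-specific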
HEK293 MPD ctr-1 – membrane potential modulation in parental HEK293, confirmation, counter-screen for TRPC6 inhibitor project, cell-based; membrane potential signal change, % at 10 µM; shares compounds with TRPC6 inhibitor; hit rate 60% among 920; parental HEK293 membrane potential dye fluorescence; AID 2780, 2010;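 active = membrane potential signal shifting up or down by more than 3 SD of buffer-only wells, on both duplicate plates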
HEK293 MPD ctr-2 – parental HEK293 membrane potential modulation, confirmation, counter-screen for TRPC6 modulator project, cell-based; shares compounds with TRPC6 inhibitor; membrane potential dye fluorescence; membrane potential signal change, % at 10 µM; hit rate 51% among 2,400; AID 488924, 2010;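 active = membrane potential signal moves up or down beyond 5 SD from buffer-only wells, on both duplicate plates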
HEK293 MPD ctr 2-2 – second check of TRPC6 modulator effects in parental HEK293 cells; shares compounds with TRPC6 inhibitor; membrane potential dye fluorescence; after compound, maximal acetylcholine stimulation; AID 488926; hit rate 14% among 2,400; inhibition, % at 10 µM;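 active = membrane potential signal drops by more than 5 SD from the mean control signal, in both duplicate plates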
TRPC4 ctr mod – TRPC4 modulation by TRPC6 hit compounds, confirmation, selectivity assay for TRPC6 modulator project, cell-based, HEK293 TRPC4/mu-opioid, membrane potential dye, mouse | shares compounds with TRPC6 inhibitor | membrane potential fluorescence | percent change from control (negative = decrease, positive = increase), % at 10 µM | hit rate 69% among 2,400 | AID 488927, 2010;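 active = membrane potential signal moved up or down beyond 5 SD of buffer control wells, in both duplicate plates, actives on both sides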
TRPC4 ctr inh 2 – second selectivity test of TRPC6 modulators against mouse TRPC4. shares compounds with TRPC6 inhibitor. HEK293 TRPC4/mu-opioid, membrane potential dye fluorescence; stimulated with maximal-effect DAMGO. inhibition, % at 10 µM. hit rate 55% among 2,400. AID 488928;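 active = drop in membrane potential signal beyond 5 SD of the control wells in both duplicate plates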;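 also: TRPC4 counter screen for TRPC6 hits run under conditions tuned for TRPC6 not TRPC4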
TRPC6 block conf – mouse TRPC6 channel inhibitors, confirmation, HEK293 cells, membrane potential dye, duplicate | shares compounds with TRPC6 inhibitor | ACh-evoked depolarization | inhibition, % at 10 µM | hit rate 43% among 3,300 | AID 488960, 2010;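 active = fluorescence ratio falls more than 5 SD below the full-stimulation control mean, in both duplicate runs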;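 also: integrated fluorescence ratio of peak minus minimum over baseline after agonist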
TRPC6 act conf – mouse TRPC6 channel activators, confirmation, HEK293 cells, membrane potential dye, duplicate; shares compounds with TRPC6 inhibitor; HEK293-TRPC6 membrane potential dye fluorescence, FDSS; activation, % at 10 µM; hit rate 11% among 2,800;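 active = ratio signal rise beyond 5 SD above unstimulated control wells' mean, seen in both duplicate runs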
A number is an active result; n = inactive; x = no result given. The list is not random: actives were taken first. Their share in the collection is about 2.3%.

SMILES	TRPC4 act	TRPC4 inh	TRPC6 inhibitor	TRPC4 PAM	TRPC6 activator	TRPC4 spec 2	TRPC4 spec	HEK293 MPD ctr 2-1	HEK293 MPD ctr-1	HEK293 MPD ctr-2	HEK293 MPD ctr 2-2	TRPC4 ctr mod	TRPC4 ctr inh 2	TRPC6 block conf	TRPC6 act conf
O=C(c1cccc(Cl)c1)N1CCN(C2CCCCCC2)CC1	n	n	-5.7	n	n	x	x	x	x	171%	n	36%	n	66%	x
Cc1cc(S(=O)(=O)Nc2ccc(C(=O)NCC(c3ccco3)N3CCCCC3)cc2)ccc1F (stereo unspecified)	n	n	n	n	n	x	x	x	x	x	x	x	x	x	x
CCN(CC)c1cc(C)c2cc(NC(=O)CNC(C)=O)ccc2n1	n	n	-5.7	n	n	x	x	x	x	-161%	59%	-28%	38%	n	n
O=C(NNS(=O)(=O)c1ccc(F)cc1)C1CCN(Cc2cccc(F)c2)CC1	n	n	-5	n	n	x	x	x	x	n	n	n	n	n	n
CCOC(=O)Cn1c(=N)n(CCOc2ccc(Br)cc2)c2ccccc21	n	n	-7.74	n	n	43.5%	0.5%	n	3.0%	x	x	x	x	55.0%	n
CN(C)CCCN(C(=O)c1ccc([N+](=O)[O-])s1)c1nc2cc3c(cc2s1)OCCO3	n	n	n	n	n	x	x	x	x	x	x	x	x	x	x
CS(=O)(=O)N(CC(=O)NCc1ccccc1Cl)C1CCCCC1	n	n	-6.54	n	n	x	x	x	x	133.5%	n	22.5%	n	n	x
CC1CCCN(C(=O)c2ccc(-c3ccccc3Cl)o2)C1 (stereo unspecified)	n	n	-5.1	n	n	x	x	x	x	n	n	15%	n	n	x
CC(Sc1ccccc1)C(=O)NNC(=O)c1csc(N2CCOCC2)n1 (stereo unspecified)	n	n	n	n	n	x	x	x	x	x	x	x	x	x	x
